Assay results taken from ChEMBL document CHEMBL1129445 (J Med Chem, 1996).

Experiments:
[1] = molecular target: T1, Inosine-5'-monophosphate dehydrogenase 2 (Homo sapiens, UniProt P12268); assay: Inhibition of human recombinant inosine monophosphate dehydrogenase type II.
In short: (§1)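 Reactions are run either at pH 7.4 (0.1 M K phosphate, 0.5 M KCl, 3 mM EDTA, 10 μg/mL BSA) or at pH 8.0 (0.1 M Tris-HCl, 0.1 M KCl, 3 mM EDTA, 100 μg/mL BSA). DMSO ≤10%, compounds tested up to 100 μM. IC50 from fit of fractional activity = V0/[(I/IC50)^n + 1].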

Homo sapiens [2] = species: Homo sapiens; assay: Inhibition of human Lymphocyte proliferation. The IC50 values were determined by interpolation using the cubic spline determination at 10 uM; type: functional
In short: (§2)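 Human PBMC are isolated on Ficoll from heparinized blood and plated at 2 × 10^5 cells/well in RPMI-1640 with 5% FCS. Cells are stimulated with PHA (10 μg/mL final) and given compound at time 0, at 4-6 concentrations between 0.001 and 20 μM (tested to 10 μM). Cultures run in quadruplicate for 72 h at 37 °C, 7% CO2, with [3H]thymidine (0.5 μCi/well) for the last 6 h. IC50 by cubic-spline interpolation of the means.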

[3] = molecular target: T1, Inosine-5'-monophosphate dehydrogenase 2; assay: Inhibition of human recombinant type II Inosine Monophosphate Dehydrogenase at 100 uM; in short: as §1
[4] = molecular target: T1, Inosine-5'-monophosphate dehydrogenase 2; assay: Inhibition of human recombinant type II Inosine Monophosphate Dehydrogenase. at pH 8.0
In short: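 Recombinant human type II IMPDH (12.5-25 pmol) in 0.1 M Tris-HCl pH 8.0, 0.1 M KCl, 3 mM EDTA, 100 μg/mL BSA. […] IC50 fitted with a Hill equation, fractional activity = V0/[(I/IC50)^n + 1].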

Homo sapiens [5] = species: Homo sapiens; assay: Inhibition of human Lymphocyte proliferation. The IC50 values were determined by interpolation using cubic spline determination.; type: functional; in short: as §2
Mus musculus [6] = species: Mus musculus; assay: Effective dose was measured in mice as concentration required to inhibit 50% inhibition of Murine PFC response; type: functional
In short: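 Jerne plaque assay in female C3H or CD-1 mice immunized ip with SRBC on day 0, with oral daily dosing over the next 4 days. Splenic PFC per 10^6 WBC counted on day 4. ED50 read graphically from the dose-inhibition data.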

Mus musculus [7] = assay: % inhibition of Murine plaque forming cells response was measured in Mice at 12.5 mg/kg dose; type: functional
Mus musculus [8] = assay: % inhibition of Murine plaque forming cells response was measured in Mice at 25 mg/kg dose; type: functional
Mus musculus [9] = assay: % inhibition of Murine plaque forming cells response was measured in Mice at 6.25 mg/kg dose; type: functional
Mus musculus [10] = assay: Tested for the inhibition of murine PFC response at 100 mg/kg dose; type: functional
Mus musculus [11] = assay: Tested for the inhibition of murine PFC response at 25 mg/kg dose; type: functional
Mus musculus [12] = assay: Tested for the inhibition of murine PFC response at 12.5 mg/kg dose; type: functional
Mus musculus [13] = species: Mus musculus; assay: Compound was tested for its % Inhibition of Murine PFC response in Mice; type: functional
[14] = molecular target: T1, Inosine-5'-monophosphate dehydrogenase 2; assay: Compound was tested for inhibition of human recombinant type II Inosine Monophosphate Dehydrogenase. (tested to 100 and 10 uM conc); in short: as §1
Homo sapiens [15] = species: Homo sapiens; assay: Compound was tested for inhibition of human Lymphocyte proliferation. The IC50 values were determined by interpolation using the cubic spline determination at 10 uM; type: functional; in short: as §2

For `C/C(=C\Cc1c(C)c(C)c(C)c(Br)c1N)CCC(=O)O`, which IC50 [1] is on record?
The IC50 was 763 nM.

How did the IC50 (Homo sapiens [2]) turn out when `COc1c(C)c(C)c(F)c(Cl)c1C/C=C(\C)CCC(=O)O` was run?
The IC50 was greater than 10000 nM.

And the IC50 [3]?
The IC50 was 11800 nM.

Which IC50 [4] does the source give for `C/C(=C\Cc1cc(C)c2c(c1O)C(=O)OC2)CCC(=O)O` here?
The IC50 was 6960 nM.

For `COc1c(C)c(C)c(C#N)c(O)c1C/C=C(\C)CCC(=O)O`, which IC50 [1] is on record?
Its IC50 is 534 nM.

And the IC50 (Homo sapiens [5])?
The IC50 was 1700 nM.

For `C=Cc1c(C)c2c(c(O)c1C/C=C(\C)CCC(=O)O)C(=O)OC2`, which IC50 [1] is on record?
Its IC50 is 8.51 nM.

What about the IC50 (Homo sapiens [5]) of the same molecule?
The IC50 was 93 nM.

What does the source list for `CCc1c(C)c2c(c(O)c1C/C=C(\C)CCC(=O)O)C(=O)OC2`?
ED50 (Mus musculus [6]): 9 mg/kg; inhibition in vivo at 12.5 mg/kg (Mus musculus [7]): 73%; inhibition in vivo at 25 mg/kg (Mus musculus [8]): 93%; inhibition in vivo at 6.25 mg/kg (Mus musculus [9]): 25%; IC50 [1]: 12.6 nM; IC50 (Homo sapiens [5]): 57 nM

For `CCc1c2c(c(O)c(C/C=C(\C)CCC(=O)O)c1OC)C(=O)OC2`, which IC50 [4] is on record?
Its IC50 is 410 nM.

What about the IC50 (Homo sapiens [5]) of the same molecule?
The IC50 was 3000 nM.

How did the IC50 [4] turn out when `COc1c(C)c2c(c(O)c1C/C=C(\C)CCC(=O)O)C(=O)OC2C` (stereo not drawn) was run?
Its IC50 is 420 nM.

What about the IC50 (Homo sapiens [5]) of the same molecule?
Its IC50 is 600 nM.

For `C/C(=C\Cc1c(O)c2c(c(C)c1C1CC1)COC2=O)CCC(=O)O`, which IC50 [1] is on record?
The IC50 was 50.7 nM.

And the IC50 (Homo sapiens [5])?
Its IC50 is 340 nM.

`COc1c(C)c(C)c(Br)c(O)c1C/C=C(\C)CCC(=O)O` was tested. Which inhibition in vivo at 100 mg/kg (Mus musculus [10]) did it give?
Its inhibition in vivo at 100 mg/kg is 5%.

And the IC50 [1]?
Its IC50 is 36.7 nM.

And the IC50 (Homo sapiens [5])?
The IC50 was 280 nM.

For `COc1c(C)c(C)c(Cl)c(O)c1C/C=C(\C)CCC(=O)O`, which inhibition in vivo at 100 mg/kg (Mus musculus [10]) is on record?
The inhibition in vivo at 100 mg/kg was 83%.

And the inhibition in vivo at 25 mg/kg (Mus musculus [11])?
Its inhibition in vivo at 25 mg/kg is 0%.

What about the IC50 [1] of the same molecule?
The IC50 was 33.5 nM.

What about the IC50 (Homo sapiens [5]) of the same molecule?
Its IC50 is 200 nM.

What about the inhibition in vivo at 12.5 mg/kg (Mus musculus [12]) of the same molecule?
Its inhibition in vivo at 12.5 mg/kg is 0%.

How did the IC50 [1] turn out when `C/C(=C\Cc1c(N)cc(C)c(C)c1C)CCC(=O)O` was run?
The IC50 was 90800 nM.

With `COc1c(C)c(C)c(C)c(O)c1C/C=C(\C)CCC(=O)O` as the molecule, how does the IC50 [1] read?
The IC50 was 959 nM.

What about the IC50 (Homo sapiens [5]) of the same molecule?
The IC50 was 3700 nM.

What does the source list for `COc1c(C)c(C)c(Cl)c(N)c1C/C=C(\C)CCC(=O)O`?
inhibition in vivo at 100 mg/kg (Mus musculus [10]): 42%; IC50 [1]: 489 nM; IC50 (Homo sapiens [5]): 4100 nM

Which results are given for `C/C(=C\Cc1c(O)c(C)c2c(c1O)C(=O)OC2)CCC(=O)O`?
IC50 [1]: 87.7 nM; IC50 (Homo sapiens [5]): > 10000 nM

With `COc1c(C)c(C)c(C#N)c(N)c1C/C=C(\C)CCC(=O)O` as the molecule, how does the IC50 [1] read?
Its IC50 is 14800 nM.

And the IC50 (Homo sapiens [5])?
The IC50 was 4100 nM.

Which IC50 [4] does the source give for `COc1c(C/C=C(\C)CCC(=O)O)c(O)c2c(c1C(N)=O)COC2=O` here?
Its IC50 is greater than 100000 nM.

And the IC50 (Homo sapiens [5])?
Its IC50 is greater than 10000 nM.

With `COc1c(C/C=C(\C)CCC(=O)O)c(O)c2c(c1OC)COC2=O` as the molecule, how does the IC50 [4] read?
The IC50 was 126 nM.

And the IC50 (Homo sapiens [5])?
Its IC50 is 130 nM.

And the Inhibition (Mus musculus [13])?
Its Inhibition is 49%.

How did the IC50 [1] turn out when `COc1c(C)c(C)c(F)c(O)c1C/C=C(\C)CCC(=O)O` was run?
The IC50 was 1080 nM.

And the IC50 (Homo sapiens [5])?
Its IC50 is 4100 nM.

How did the IC50 [4] turn out when `COc1c(C)c2c(c(O)c1C/C=C(\C)CCC(=O)O)C(=O)NC2` was run?
The IC50 was 244 nM.

What about the IC50 (Homo sapiens [5]) of the same molecule?
Its IC50 is 1500 nM.

For `C/C(=C\Cc1c(O)cc(C)c(C)c1C)CCC(=O)O`, which IC50 [14] is on record?
Its IC50 is greater than 100000 nM.

How did the IC50 [1] turn out when `COc1c(C/C=C(\C)CCC(=O)O)cc(N)c(C)c1C` was run?
The IC50 was 17000 nM.

`COc1c(C/C=C(\C)CCC(=O)O)cc([N+](=O)[O-])c(C)c1C` was tested. Which IC50 [1] did it give?
Its IC50 is 1220 nM.

And the IC50 (Homo sapiens [5])?
Its IC50 is 9500 nM.

With `COc1c(C)c(C)c(/C=N/O)c(O)c1C/C=C(\C)CCC(=O)O` as the molecule, how does the IC50 [3] read?
Its IC50 is 11900 nM.

What about the IC50 (Homo sapiens [15]) of the same molecule?
The IC50 was greater than 10000 nM.

With `COc1c(C)c2c(c(O)c1C/C=C(\C)CCC(=O)O)C(=O)CC2` as the molecule, how does the IC50 [1] read?
Its IC50 is 140 nM.

And the IC50 (Homo sapiens [5])?
Its IC50 is 830 nM.

Which results are given for `C/C(=C\Cc1c(O)c2c(c(C)c1C(N)=O)COC2=O)CCC(=O)O`?
IC50 [1]: 231 nM; IC50 (Homo sapiens [5]): > 10000 nM

For `COc1c(Br)c2c(c(O)c1C/C=C(\C)CCC(=O)O)C(=O)OC2`, which IC50 [4] is on record?
The IC50 was 975 nM.

What about the IC50 (Homo sapiens [5]) of the same molecule?
Its IC50 is 4000 nM.

Which results are given for `COc1c(C)c(C)c(C#N)c(Cl)c1C/C=C(\C)CCC(=O)O`?
IC50 (Homo sapiens [2]): > 10000 nM; IC50 [3]: 681 nM

With `COc1c(C#N)c2c(c(O)c1C/C=C(\C)CCC(=O)O)C(=O)OC2` as the molecule, how does the IC50 [4] read?
Its IC50 is greater than 100000 nM.

What about the IC50 (Homo sapiens [5]) of the same molecule?
Its IC50 is greater than 10000 nM.

How did the IC50 (Homo sapiens [2]) turn out when `COc1c(C/C=C(\C)CCC(=O)O)cc(Br)c(C)c1C` was run?
Its IC50 is greater than 10000 nM.

And the IC50 [3]?
Its IC50 is 795 nM.

`C/C(=C\Cc1c(C)c(C)c(C)c(Br)c1O)CCC(=O)O` was tested. Which IC50 [1] did it give?
The IC50 was 620 nM.

And the IC50 (Homo sapiens [5])?
Its IC50 is 1650 nM.

How did the IC50 [1] turn out when `COc1c(C)c(C)c([N+](=O)[O-])c(O)c1C/C=C(\C)CCC(=O)O` was run?
Its IC50 is 184 nM.
